In publication PMC8546857 (Acta Pharmaceutica Sinica. B, 2021):
Entries after “also recorded” stand apart in the source; their conditions may differ. Read-outs that look alike come from different tables or passages of the source.

Columns and labels:
[1] = biological target: TEAD3-YBD recombinant protein (Homo sapiens, UniProt Q99594); experiment: gel-based ABPP in vitro palmitoylation assay, TEAD3; type: biochemical; conditions: for inhibition of TEAD3 palmitoylation: click-based ABPP assay
Procedure, shortened: (§1)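 Protein incubated with varying test compound concentrations, 37 °C, 2 h; flufenamic acid as positive control. Then 2.5 μmol/L palmitoyl-CoA on ice, click reaction at RT. Quenched in SDS buffer with 30 mmol/L EDTA, 95 °C, 5 min. Read by Western blot with densitometry; biological triplicates, mean ± SD.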

TEAD1-YBD = TEAD1-YBD (Homo sapiens, UniProt P28347); experiment: gel-based ABPP in vitro palmitoylation assay, TEAD1; type: biochemical; conditions: gel-based ABPP selectivity profiling
TEAD1-YBD, sequence (P28347 209-426): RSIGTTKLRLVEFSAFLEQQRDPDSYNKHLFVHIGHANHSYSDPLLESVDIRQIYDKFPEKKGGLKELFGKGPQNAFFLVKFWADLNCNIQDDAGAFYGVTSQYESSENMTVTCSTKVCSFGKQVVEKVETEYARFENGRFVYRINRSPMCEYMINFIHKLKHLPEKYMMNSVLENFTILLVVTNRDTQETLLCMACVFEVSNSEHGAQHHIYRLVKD
Procedure, shortened: as §1

TEAD2 = TEAD2 (Homo sapiens, UniProt Q15562); experiment: gel-based ABPP in vitro palmitoylation assay, TEAD2; type: biochemical; conditions: gel-based ABPP selectivity profiling
TEAD2, sequence (Q15562 217-447): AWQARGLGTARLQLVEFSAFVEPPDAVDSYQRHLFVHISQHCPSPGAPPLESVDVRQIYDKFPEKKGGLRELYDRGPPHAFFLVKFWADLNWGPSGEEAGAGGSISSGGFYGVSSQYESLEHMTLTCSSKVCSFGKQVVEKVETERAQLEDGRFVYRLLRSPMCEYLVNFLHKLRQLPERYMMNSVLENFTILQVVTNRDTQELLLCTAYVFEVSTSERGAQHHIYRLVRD
Procedure, shortened: as §1

TEAD4 = TEAD4 (Homo sapiens, UniProt Q15561); experiment: gel-based ABPP in vitro palmitoylation assay, TEAD4; type: biochemical; conditions: gel-based ABPP selectivity profiling
TEAD4, sequence (Q15561 217-434): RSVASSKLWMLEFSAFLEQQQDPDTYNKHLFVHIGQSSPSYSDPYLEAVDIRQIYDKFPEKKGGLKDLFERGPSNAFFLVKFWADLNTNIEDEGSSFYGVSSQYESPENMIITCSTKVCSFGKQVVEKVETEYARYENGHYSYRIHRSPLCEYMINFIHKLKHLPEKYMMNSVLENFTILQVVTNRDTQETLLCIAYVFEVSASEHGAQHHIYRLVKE
Procedure, shortened: as §1

[2] = biological target: TEAD3 Y223 mutated to phenylalanine (Homo sapiens, UniProt Q99594, Y230F); experiment: gel-based ABPP assay, TEAD3 Y223F mutant; type: biochemical
TEAD3 Y223 mutated to phenylalanine, sequence (Q99594 219-435 Y230F): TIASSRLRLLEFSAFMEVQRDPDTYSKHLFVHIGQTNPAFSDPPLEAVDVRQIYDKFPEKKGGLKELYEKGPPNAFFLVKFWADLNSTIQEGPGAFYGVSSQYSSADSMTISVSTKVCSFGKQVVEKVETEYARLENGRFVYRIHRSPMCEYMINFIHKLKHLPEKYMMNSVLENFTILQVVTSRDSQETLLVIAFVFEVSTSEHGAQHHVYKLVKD
Procedure, shortened: as §1

wild-type TEAD3-YBD = wild-type TEAD3-YBD (Homo sapiens, UniProt Q99594); experiment: protein thermal shift assay; type: binding; conditions: DSF
wild-type TEAD3-YBD, sequence (Q99594 219-435): as the sequence (Q99594 219-435 Y230F) above, with F12Y counted along it
Procedure, shortened: (§2)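 Differential scanning fluorimetry. 5 μmol/L purified wild-type or mutant protein with 5× SYPRO Orange, in 20 mmol/L HEPES pH 8.5, 100 mmol/L NaCl, 2.5% DMSO, with or without test compound. Ramped 25–95 °C on a real-time PCR instrument, ROX filter. Tm calculated from raw fluorescence data.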

widetype TEAD1 = widetype TEAD1 (Homo sapiens, UniProt P28347); experiment: protein thermal shift assay; type: binding; conditions: DSF
widetype TEAD1, sequence (P28347 209-426): as the sequence (P28347 209-426) above
Procedure, shortened: as §2

TEAD3-YBD C371A mutant = TEAD3-YBD C371A mutant (Homo sapiens, UniProt Q99594, C368A); experiment: protein thermal shift assay; type: binding; conditions: DSF
TEAD3-YBD C371A mutant, sequence (Q99594 219-435 C368A): as the sequence (Q99594 219-435 Y230F) above, with F12Y, C150A counted along it
Procedure, shortened: as §2

TEAD1 C359S = TEAD1 C359S (Homo sapiens, UniProt P28347, C359S); experiment: protein thermal shift assay; type: binding; conditions: DSF
TEAD1 C359S, sequence (P28347 209-426 C359S): as the sequence (P28347 209-426) above, with C151S counted along it
Procedure, shortened: as §2

GAL4-TEAD3 = GAL4-TEAD3 (Homo sapiens, UniProt Q99594); experiment: GAL4-Luc reporter assay, GAL4-TEAD3; type: cell-based
GAL4-TEAD3, sequence (Q99594 2-435): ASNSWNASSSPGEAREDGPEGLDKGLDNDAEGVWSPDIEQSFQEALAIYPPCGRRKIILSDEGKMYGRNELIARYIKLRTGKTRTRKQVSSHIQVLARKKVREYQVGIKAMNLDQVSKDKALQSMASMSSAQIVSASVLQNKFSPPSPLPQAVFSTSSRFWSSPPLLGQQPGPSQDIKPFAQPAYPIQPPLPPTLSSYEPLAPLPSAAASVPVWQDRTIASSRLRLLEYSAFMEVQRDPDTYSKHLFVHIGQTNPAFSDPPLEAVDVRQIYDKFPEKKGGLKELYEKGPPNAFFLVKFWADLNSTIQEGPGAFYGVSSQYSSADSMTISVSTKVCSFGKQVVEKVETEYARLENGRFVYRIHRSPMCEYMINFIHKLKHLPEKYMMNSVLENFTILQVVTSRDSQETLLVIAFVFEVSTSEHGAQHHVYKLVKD
GAL4-TEAD3, sequence (P46937 whole entry partner, the tested form may be a part): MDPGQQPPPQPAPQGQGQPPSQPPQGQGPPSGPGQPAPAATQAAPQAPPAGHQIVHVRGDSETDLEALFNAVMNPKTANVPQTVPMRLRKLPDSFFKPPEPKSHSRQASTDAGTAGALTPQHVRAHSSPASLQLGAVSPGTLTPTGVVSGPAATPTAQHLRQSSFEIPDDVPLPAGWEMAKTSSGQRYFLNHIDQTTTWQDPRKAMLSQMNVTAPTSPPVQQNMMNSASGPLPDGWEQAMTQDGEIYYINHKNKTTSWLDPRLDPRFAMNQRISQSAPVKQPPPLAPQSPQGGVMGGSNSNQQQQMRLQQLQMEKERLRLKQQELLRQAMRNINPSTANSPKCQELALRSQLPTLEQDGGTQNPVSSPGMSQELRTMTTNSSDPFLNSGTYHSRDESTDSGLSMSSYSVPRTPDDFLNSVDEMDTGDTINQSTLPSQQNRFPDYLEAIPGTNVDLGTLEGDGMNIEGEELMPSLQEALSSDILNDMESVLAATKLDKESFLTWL
Procedure, shortened: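 HEK293T cells (DMEM, 10% FBS, 1% penicillin/streptomycin) co-transfected with a GAL4-Luc reporter (secreted luciferase, 9×GAL4 binding elements), a GAL4-DBD-fused TEAD1, TEAD2, TEAD3 or TEAD4 expression vector, and a YAP-expressing plasmid. Test compound at the specified concentration, 37 °C, 12 h; luciferase signal read on a plate reader. Mean of three technical replicates.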

[3] = system: 8xGTIIC-Luc TEADs reporter; experiment: TEAD luciferase reporter assay; type: cell-based; conditions: HEK293T cells, compared with DC-TEADin1072-N1
Procedure, shortened: (§3)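 HEK293T seeded at 2 × 10^5/well. Transfected with 200 ng 8xGTIIC-Luc TEAD reporter or TOPFlash β-catenin reporter, plus 20 ng pGL4.75 Renilla as internal control. Cells then exposed to various concentrations of test compound or DMSO. Firefly and Renilla signals measured by dual-luciferase assay.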

[4] = system: TOP Flash beta-catenin reporter system; experiment: TOPFlash beta-catenin reporter assay; type: cell-based; conditions: HEK293T cells
Procedure, shortened: as §3

TEAD3 [5] = biological target: T1, TEAD3 (Homo sapiens, UniProt Q99594); experiment: cellular thermal shift assay; type: cell-based; conditions: HEK293T cells, 50 μmol/L, 6 h
Procedure, shortened: (§4)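 HEK293T transfected with N-terminal 3×FLAG-tagged TEAD1–4, then given 50 μmol/L test compound or DMSO, 37 °C, 6 h. Cells trypsinised, PBS-washed, resuspended in PBS with protease inhibitor. Aliquots heated 3 min at set temperatures, then 3 min at room temperature. Three freeze–thaw cycles (liquid nitrogen/RT water), spin 20,000×g, 30 min, 4 °C. Soluble fraction immunoblotted for FLAG, with GAPDH.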
Target sequence in this assay (Q99594 whole entry): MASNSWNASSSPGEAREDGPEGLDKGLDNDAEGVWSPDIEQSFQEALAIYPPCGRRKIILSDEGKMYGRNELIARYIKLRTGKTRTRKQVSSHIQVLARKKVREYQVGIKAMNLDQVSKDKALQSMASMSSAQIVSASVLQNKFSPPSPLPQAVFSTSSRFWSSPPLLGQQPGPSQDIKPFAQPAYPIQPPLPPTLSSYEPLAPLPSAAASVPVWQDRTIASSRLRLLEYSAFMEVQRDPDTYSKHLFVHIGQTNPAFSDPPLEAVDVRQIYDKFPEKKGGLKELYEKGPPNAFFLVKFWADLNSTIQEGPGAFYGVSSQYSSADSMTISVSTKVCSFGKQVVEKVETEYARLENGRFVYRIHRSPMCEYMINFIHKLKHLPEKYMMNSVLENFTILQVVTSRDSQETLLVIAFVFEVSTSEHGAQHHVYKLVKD

juvenile zebrafish = experiment: proportional growth of juvenile zebrafish; type: in vivo; conditions: 2-month-old juveniles, 0.25 μmol/L in water, 14 days
Procedure, shortened: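 AB wild-type zebrafish, 2 months old, both sexes equally, 10 per dish in 30 mL sterilised facility water. Water held 0.25 μmol/L test compound (final) or matching DMSO dilution for 14 days, aerated, refreshed daily; fed twice daily. Fish imaged by stereomicroscope from day 0. Fin length taken from fin base to line joining lobe tips; body length from jaw tip to caudal fin base.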

TEAD1-YBD C359A mutant = TEAD1-YBD C359A mutant (Homo sapiens, UniProt P28347, C359A); experiment: protein thermal shift assay; type: binding; conditions: DSF
TEAD1-YBD C359A mutant, sequence (P28347 209-426 C359A): as the sequence (P28347 209-426) above, with C151A counted along it

TEAD‒YAP interaction [6] = biological target: T2, TEAD‒YAP interaction (Homo sapiens, UniProt Q99594); experiment: fluorescence polarization assay with FITC-labeled YAP peptide; type: binding; conditions: FP assay, FITC-YAP(61-100), TEAD3 protein
T2 sequence (Q99594 219-435): as the sequence (Q99594 219-435 Y230F) above, with F12Y counted along it
T2 sequence (P46937 61-100 partner limits assumed): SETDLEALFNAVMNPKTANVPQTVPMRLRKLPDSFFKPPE
Procedure, shortened: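 Then 30 nmol/L FITC-YAP(61–100) added for 30 min at room temperature. Polarisation read at ex 480/em 520 nm. Unlabelled synthetic YAP peptide as positive control; triplicates.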

TEAD1 [7] = biological target: T3, TEAD1 (Homo sapiens, UniProt P28347); experiment: cellular thermal shift assay; type: cell-based; conditions: HEK293T cells, 50 μmol/L, 6 h
Procedure, shortened: as §4
Target sequence in this assay (P28347 whole entry): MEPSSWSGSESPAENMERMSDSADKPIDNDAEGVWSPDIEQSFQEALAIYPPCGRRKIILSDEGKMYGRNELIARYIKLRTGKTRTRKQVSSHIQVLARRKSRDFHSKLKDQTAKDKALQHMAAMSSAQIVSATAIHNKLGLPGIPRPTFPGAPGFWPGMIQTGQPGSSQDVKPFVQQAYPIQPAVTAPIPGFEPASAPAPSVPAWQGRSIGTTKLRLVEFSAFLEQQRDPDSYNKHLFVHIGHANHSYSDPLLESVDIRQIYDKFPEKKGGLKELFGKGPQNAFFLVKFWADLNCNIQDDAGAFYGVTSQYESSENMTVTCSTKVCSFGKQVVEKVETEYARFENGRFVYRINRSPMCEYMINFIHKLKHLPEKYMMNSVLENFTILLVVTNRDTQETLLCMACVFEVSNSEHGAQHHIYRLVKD

TEAD1 [8] = biological target: T3, TEAD1; experiment: intact protein mass spectrometry, TEAD1; type: binding; conditions: excessive compound, 24 h at 4 °C
Procedure, shortened: (§5)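 Intact-mass LC/MS. Protein diluted to 1 mg/mL in water with 0.1% formic acid; 2 μg injected. Separated on a PLRP-S column with a 15-min water/acetonitrile (0.1% formic acid) gradient at 0.300 mL/min. Analysed on an Orbitrap Fusion with HESI source (capillary 350 °C, 3.5 kV).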
Target sequence in this assay (P28347 209-426): as the sequence (P28347 209-426) above

TEAD3 [9] = biological target: T1, TEAD3; experiment: intact protein mass spectrometry, TEAD3; type: binding; conditions: excessive compound, 24 h at 4 °C
Procedure, shortened: as §5
Target sequence in this assay (Q99594 219-435): as the sequence (Q99594 219-435 Y230F) above, with F12Y counted along it

TEAD‒YAP interaction [10] = biological target: T2, TEAD‒YAP interaction; conditions: FP assay; cited from earlier work

TEAD3-YBD recombinant protein, sequence (Q99594 219-435): as the sequence (Q99594 219-435 Y230F) above, with F12Y counted along it

| SMILES | inhibition of TEAD3 palmitoylation [1] | inhibition of TEAD2 palmitoylation (TEAD2) | inhibition of TEAD4 palmitoylation (TEAD4) | ectopic or tumorous growth (juvenile zebrafish) | effect on thermal stability of TEAD3 C371A mutant (TEAD3-YBD C371A mutant) | thermal stability / soluble fraction of TEAD3 in intact cells (TEAD3 [5]) | body growth rate (juvenile zebrafish; vs DMSO) | body length (juvenile zebrafish; vs DMSO) | growth rate of the caudal fin (juvenile zebrafish; vs DMSO) | further results |
| --- | --- | --- | --- | --- | --- | --- | --- | --- | --- | --- |
| C=CC(=O)N1CCC(O)(CCCOCc2ccccc2)CC1 [DC-TEAD3in01, 1-(4-(3-(Benzyloxy)propyl)-4-hydroxypiperidin-1-yl)prop-2-en-1-one] | potent inhibition |  |  |  |  |  |  |  |  |  |
| C=CC(=O)N1CCN(CCCOCc2ccccc2)CC1 [DC-TEAD3in02, 1-(4-(3-(Benzyloxy)propyl)piperazin-1-yl)prop-2-en-1-one] | potent inhibition |  |  |  |  |  |  |  |  |  |
| C=CC(=O)N1CCCN(CCCOCc2ccccc2)C1 [DC-TEAD3in03, 1-(3-(3-(Benzyloxy)propyl)tetrahydropyrimidin-1(2H)-yl)prop-2-en-1-one] | potent inhibition | sparing | sparing | no ectopic or tumorous growth | minimal effect | increased the soluble fraction; also recorded: significantly increases the content of TEAD3 soluble contents | did not observe a significant difference | did not observe a significant difference | reduced the growth rate; also recorded: selective reduction | selectivity over other TEAD isoforms ([1]; TEAD3 versus other TEAD isoforms, ABPP assays): 100 fold; inhibition of TEAD1 palmitoylation (TEAD1-YBD): selectively inhibited; IC50 [2]: ~18500 nM; effect on thermal stability of TEAD3 protein (wild-type TEAD3-YBD): significantly improved; effect on thermal stability of wild-type TEAD1 (widetype TEAD1): minimal effect; effect on thermal stability of TEAD1 C359S mutant (TEAD1 C359S): minimal effect; IC50 (GAL4-TEAD3): 1150 nM; TEAD reporter activity [3]: significant reduction; effect on TOP Flash beta-catenin reporter [4]: minimal effect |
| O=C(O)c1ccccc1Nc1cccc(C(F)(F)F)c1 [flufenamic acid] |  |  |  |  |  |  |  |  |  | effect on TEAD‒YAP interaction (TEAD‒YAP interaction [10]): minimal effect |

More lines, main results first:

| inhibition of TEAD3 palmitoylation [1] | inhibition of TEAD2 palmitoylation (TEAD2) | inhibition of TEAD4 palmitoylation (TEAD4) | ectopic or tumorous growth (juvenile zebrafish) | SMILES | effect on thermal stability of TEAD3 C371A mutant (TEAD3-YBD C371A mutant) | thermal stability / soluble fraction of TEAD3 in intact cells (TEAD3 [5]) | body growth rate (juvenile zebrafish; vs DMSO) | body length (juvenile zebrafish; vs DMSO) | growth rate of the caudal fin (juvenile zebrafish; vs DMSO) | further results |
| --- | --- | --- | --- | --- | --- | --- | --- | --- | --- | --- |
|  | sparing | sparing | No obvious ectopic or tumorous growth | C=CC(=O)N1CCC(CCOc2ccccc2)CC1 [DC-TEADin1072, 1-(4-(2-Phenoxyethyl)piperidin-1-yl)prop-2-en-1-one] | significantly abolished the compound effect | increase the thermal stability | decreased significantly; also recorded: reduction | nearly significantly different | reduced; also recorded: reduction | IC50 [1]: 580 ± 120 nM; effect on thermal stability of TEAD1-YBD C359A mutant (TEAD1-YBD C359A mutant): significantly abolished the compound effect; effect on TEAD‒YAP interaction (TEAD‒YAP interaction [6]): minimal effect; thermal stability of TEAD1 in intact cells (TEAD1 [7]): increase the thermal stability; tail (caudal fin) length (juvenile zebrafish; vs DMSO): no differences; difference in mass of TEAD1 protein after incubation (TEAD1 [8]): +259.5 Da; difference in mass of TEAD3 protein after incubation (TEAD3 [9]): +259.5 Da |
| minimal inhibition |  |  |  | CCC(=O)N1CCC(CCOc2ccccc2)CC1 [DC-TEADin1072-N1, 1-(4-(2-Phenoxyethyl)piperidin-1-yl)propan-1-one] |  |  |  |  |  |  |
